# Source: ChEMBL document CHEMBL1255487, “Preclinical evaluation of the antifolate QN254, 5-chloro- N'6'-(2,5-dimethoxy-benzyl)-quinazoline-2,4,6-triamine, as an antimalarial drug candidate” (Antimicrob Agents Chemother, 2010)
# Key:
# Plasmodium berghei [1] = experiment: Antimalarial activity against Plasmodium berghei ANKA infected in NMRI mice (Mus musculus) assessed as survival rate at 30 mg/kg, perorally administered as single dose; type: functional; settings: route oral
# How it was run: (§1)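 Infection: 5 female NMRI mice (20–22 g) per group, inoculated intravenously with 0.2 ml of donor blood at 1 × 10^8 parasitized erythrocytes/ml. Oral administration in 0.5% carboxymethyl cellulose. Survival time recorded up to 30 days after infection and averaged per group.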
# Plasmodium berghei [2] = experiment: Antimalarial activity against Plasmodium berghei ANKA infected in NMRI mice (Mus musculus) assessed as survival rate at 100 mg/kg, perorally administered as single dose; type: functional; settings: route oral; how it was run: as §1
# Plasmodium berghei [3] = experiment: Antimalarial activity against Plasmodium berghei ANKA infected in NMRI mice (Mus musculus) assessed as cure rate at 10 mg/kg, perorally administered as single dose […]; type: functional; settings: route oral
# How it was run: (§2)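 Female NMRI mice (20–22 g), 5 per group, infected intravenously with 0.2 ml of 1 × 10^8 parasitized erythrocytes/ml from a fresh donor mouse. Compound suspended in 0.5% carboxymethyl cellulose and given orally. Survival followed to day 30 post-infection; an animal was scored cured if it survived to day 30 without parasites.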
# Plasmodium berghei [4] = experiment: Antimalarial activity against Plasmodium berghei ANKA infected in NMRI mice (Mus musculus) assessed as cure rate at 30 mg/kg, perorally administered as single dose […]; type: functional; settings: route oral; how it was run: as §2
# Plasmodium berghei [5] = experiment: Antimalarial activity against Plasmodium berghei ANKA infected in NMRI mice (Mus musculus) assessed as cure rate at 100 mg/kg, perorally administered as single dose measured on […]; type: functional; settings: route oral; how it was run: as §2
# Plasmodium berghei [6] = experiment: Antimalarial activity against Plasmodium berghei ANKA infected in NMRI mice (Mus musculus) assessed as cure rate at 3 times 30 mg/kg, perorally measured […]; type: functional; settings: route oral; how it was run: as §2
# Mus musculus [7] = experiment: Toxicity in NMRI mice (Mus musculus) infected with Plasmodium berghei ANKA at 10 mg/kg, perorally administered as single dose measured up to 30 days postinfection; type: organism-based; design: dose 10 mg/kg, route oral; settings: in vivo, po, 720 h
# Mus musculus [8] = experiment: Toxicity in NMRI mice (Mus musculus) infected with Plasmodium berghei ANKA at 15 mg/kg, perorally administered as single dose measured up to 30 days postinfection; type: organism-based; design: dose 15 mg/kg, route oral; settings: in vivo, po, 720 h
# Mus musculus [9] = experiment: Toxicity in NMRI mice (Mus musculus) infected with Plasmodium berghei ANKA at 30 mg/kg, perorally administered as single dose measured up to 30 days postinfection; type: organism-based; design: dose 30 mg/kg, route oral; settings: in vivo, po, 720 h
# Mus musculus [10] = experiment: Toxicity in NMRI mice (Mus musculus) infected with Plasmodium berghei ANKA at 3 times 30 mg/kg, perorally measured up to 30 days postinfection; type: organism-based; design: dose 30 mg/kg, route oral; settings: in vivo, po, 720 h
# Mus musculus [11] = experiment: Toxicity in NMRI mice (Mus musculus) infected with Plasmodium berghei ANKA at 3 times 60 mg/kg, perorally measured up to 30 days postinfection; type: organism-based; design: dose 60 mg/kg, route oral; settings: in vivo, po, 720 h
# [12] = Binding affinity to wild type Plasmodium falciparum DHFR by competitive binding assay
# [13] = Binding affinity to recombinant Plasmodium falciparum V1/S DHFR S108N, N51I, C59R, I164L mutant by competitive binding assay; design: species or system V1S
# [14] = AUC (0 to 24 hrs) in Wistar rat at 50 mg/kg, po; type: ADME, organism-based; design: time < 24 hr, dose 50 mg/kg, route oral; settings: plasma
# Rattus norvegicus = experiment: Toxicity in Wistar rat assessed as occurrence of massive bone marrow atrophy at => 50 mg/kg, po after 2 weeks; type: organism-based; design: dose 50 mg/kg, route oral; settings: in vivo, 336 h
# How it was run: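 Male Wistar rats, about 10 weeks old (254–292 g), 5 per group, gavaged daily with 50, 150 or 500 mg/kg/day. Vehicle was 10% of 1% aqueous Solutol HS15 plus 90% of 0.5% aqueous methylcellulose; exploratory 2-week design. Clinical observations, body weight, food intake, hematology, clinical chemistry and gross pathology recorded. Histopathology covered gross lesions and selected organs in the control and low-dose groups.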
# Plasmodium berghei [15] = experiment: Antimalarial activity against Plasmodium berghei ANKA infected in perorally dosed NMRI mice (Mus musculus) assessed as reduction in parasitemia administered as single dose measured on day 3 postinfection; type: functional; settings: po, 72 h
# Plasmodium falciparum [16] = experiment: Antimalarial activity against pyrimethamine-resistant Plasmodium falciparum clinical isolate harboring S108N, N51I mutation in DHFR assessed as decrease in parasitaemia; type: functional, organism-based
# How it was run: (§3)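 P. falciparum grown in RPMI 1640 with 10% (v/v) human serum, 25 mM bicarbonate, 2 mM glutamine, 25 mM HEPES, 5 nM para-aminobenzoic acid and 23 nM folic acid. Parasites exposed to a concentration series. Read-out is [3H]hypoxanthine incorporation into nucleic acid. IC50 taken from non-linear regression of the dose–response curve.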
# Plasmodium falciparum [17] = experiment: Antimalarial activity against pyrimethamine-resistant Plasmodium falciparum clinical isolate harboring S108N, C59R mutation in DHFR assessed as decrease in parasitaemia; type: functional, organism-based; how it was run: as §3
# Plasmodium falciparum [18] = experiment: Antimalarial activity against pyrimethamine-resistant Plasmodium falciparum clinical isolate harboring S108N, N51I, C59R mutation in DHFR assessed as decrease in parasitaemia; type: functional, organism-based; how it was run: as §3
# Plasmodium falciparum [19] = experiment: Antimalarial activity against pyrimethamine-resistant Plasmodium falciparum V1/S harboring S108N, N51I, C59R, I164L mutation in DHFR assessed as decrease in parasitaemia; type: functional, organism-based; settings: V1S
# [20] = AUC in CD-1 mouse at 25 mg/kg, po; type: ADME, organism-based; design: dose 25 mg/kg, route oral; settings: plasma
# How it was run: (§4)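 Mice dosed with 25 mg/kg p.o. as a 2.5 mg/ml suspension in 0.5% CMC, or with 5 mg/kg i.v. at 1 mg/ml in 10% NMP, 30% PEG 400 and 60% of 10% vitamin E-TPGS. Blood sampled at several time points. Plasma extracted with acidified acetonitrile (8:1) and quantified by LC-MS, LLOQ 12 ng/ml.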
# [21] = Half life in Wistar rat at 25 mg/kg, po; type: ADME, organism-based; design: dose 25 mg/kg, route oral; settings: in vivo
# How it was run: (§5)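 Rats dosed with 25 mg/kg p.o. as a 2.5 mg/ml suspension in 0.5% CMC, or with 5 mg/kg i.v. at 1 mg/ml in 10% NMP, 30% PEG 400 and 60% of 10% vitamin E-TPGS. Plasma sampled over time, extracted with acidified acetonitrile (8:1) and quantified by LC-MS, LLOQ 12 ng/ml.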
# [22] = Oral bioavailability in CD-1 mouse at 25 mg/kg; type: ADME, organism-based; settings: in vivo; how it was run: as §4
# [23] = Oral bioavailability in Wistar rat at 25 mg/kg; type: ADME, organism-based; settings: in vivo; how it was run: as §5
# [24] = Volume of distribution in CD-1 mouse at 5 mg/kg, iv; type: ADME, organism-based; design: dose 5 mg/kg, route intravenous; settings: in vivo; how it was run: as §4
# [25] = Volume of distribution in Wistar rat at 5 mg/kg, iv; type: ADME, organism-based; design: dose 5 mg/kg, route intravenous; settings: in vivo; how it was run: as §5
# [26] = Half life in Wistar rat at 5 mg/kg, iv; type: ADME, organism-based; design: dose 5 mg/kg, route intravenous; settings: in vivo; how it was run: as §5
# Plasmodium berghei [27] = experiment: Antimalarial activity against Plasmodium berghei ANKA infected in NMRI mice (Mus musculus) assessed as reduction in parasitemia at 15 mg/kg, perorally administered as single dose measured on day 3 postinfection; type: functional; design: scale not given: the % may be the effect or the level left; settings: route oral
# How it was run: (§6)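 P. berghei ANKA given intravenously to groups of 5 female NMRI mice (20–22 g): 0.2 ml of 1 × 10^8 parasitized erythrocytes/ml from a donor mouse. Oral dosing in 0.5% carboxymethyl cellulose. Parasitemia counted by microscopy. Activity is the control-minus-treated parasitemia difference, expressed as percent of untreated controls.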
# Plasmodium berghei [28] = experiment: Antimalarial activity against Plasmodium berghei ANKA infected in NMRI mice (Mus musculus) assessed as reduction in parasitemia at 30 mg/kg, perorally administered as single dose measured on day 3 postinfection; type: functional; design: scale not given: the % may be the effect or the level left; settings: route oral; how it was run: as §6
smiles,measurement,setting,value
COc1ccc(OC)c(CNc2ccc3nc(N)nc(N)c3c2Cl)c1,Survival,Plasmodium berghei [1],8.1 days
same,Survival,Plasmodium berghei [2],23.4 days
same,Activity,Plasmodium berghei [3],0%
same,Activity,Plasmodium berghei [4],0%
same,Activity,Plasmodium berghei [5],50%
same,Activity,Plasmodium berghei [6],80%
same,Activity,Mus musculus [7],0%
same,Activity,Mus musculus [8],0%
same,Activity,Mus musculus [9],0%
same,Activity,Mus musculus [10],0%
same,Activity,Mus musculus [11],40%
same,Ki,[12],0.39 nM
same,Ki,[13],0.58 nM
same,AUC(0-t) at 24 h,[14],27600 ng·h/mL
same,Activity,Rattus norvegicus,Toxic
same,ED50,Plasmodium berghei [15],7.2 mg/kg
same,ED90,Plasmodium berghei [15],12.4 mg/kg
same,IC50,Plasmodium falciparum [16],4.48 nM
same,IC50,Plasmodium falciparum [17],4.48 nM
same,IC50,Plasmodium falciparum [18],11.7 nM
same,IC50,Plasmodium falciparum [19],7.61 nM
same,AUC,[20],44.6 µM·h
same,half-life,[21],9.3 h
same,bioavailability,[22],100%
same,bioavailability,[23],63%
same,Vd,[24],2.85 L/kg
same,Vd,[25],4.7 L/kg
same,half-life,[26],3.5 h
same,Activity,Plasmodium berghei [27],73%
same,Activity,Plasmodium berghei [28],>99.99%
